{
  "source": "ChEMBL document CHEMBL1165985",
  "about": "“Dihydro-beta-agarofuran sesquiterpenes and pentacyclic triterpenoids from the root bark of Osyris lanceolata” (2010)",
  "key": {"Candida albicans": {"system": "Candida albicans", "assay": "Antimicrobial activity against Candida albicans ATCC 10231 by agar overlay technique", "type": "functional", "how_it_was_run": "(§1)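 Adapted agar overlay technique. Strains came from a university microbiology collection. Media were nutrient broth, nutrient agar, mycological peptone and Sabouraud dextrose agar.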"}, "[1]": {"system": "Radical scavenging activity", "assay": "Antioxidant activity assessed as DPPH radical scavenging activity after 8 hrs", "type": "functional", "how_it_was_run": "(§2)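 Semiquantitative TLC-based DPPH radical scavenging, followed over an 8 h period with readings at 30 min, 2 h and 8 h. Activity is expressed as the minimum inhibitory quantity (MIQ, µg) on the plate. Run in duplicate.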"}, "Staphylococcus aureus [2]": {"system": "Staphylococcus aureus", "assay": "Antimicrobial activity against Staphylococcus aureus ATCC 9144 by agar overlay technique", "type": "functional", "how_it_was_run": "as §1"}, "Pseudomonas aeruginosa [3]": {"system": "Pseudomonas aeruginosa", "assay": "Antimicrobial activity against Pseudomonas aeruginosa NCTC 10332 by agar overlay technique", "type": "functional", "how_it_was_run": "as §1"}, "Bacillus subtilis [4]": {"system": "Bacillus subtilis", "assay": "Antimicrobial activity against Bacillus subtilis ATCC 6633 by agar overlay technique", "type": "functional", "how_it_was_run": "as §1"}, "[5]": {"system": "Radical scavenging activity", "assay": "Antioxidant activity assessed as DPPH radical scavenging activity after 2 hrs", "type": "functional", "how_it_was_run": "as §2"}, "Escherichia coli": {"system": "Escherichia coli", "assay": "Antimicrobial activity against Escherichia coli ATCC 11229 by agar overlay technique", "type": "functional", "how_it_was_run": "as §1"}, "[6]": {"system": "Radical scavenging activity", "assay": "Antioxidant activity assessed as DPPH radical scavenging activity after 30 mins", "type": "functional", "how_it_was_run": "as §2"}, "Bacillus subtilis [7]": {"system": "Bacillus subtilis", "assay": "Antimicrobial activity against Bacillus subtilis ATCC 6633 at 100 ug by agar overlay technique", "type": "functional, organism-based"}, "Staphylococcus aureus [8]": {"system": "Staphylococcus aureus", "assay": "Antimicrobial activity against Staphylococcus aureus ATCC 9144 at 100 ug by agar overlay technique", "type": "functional, organism-based"}, "Pseudomonas aeruginosa [9]": {"system": "Pseudomonas aeruginosa", "assay": "Antimicrobial activity against Pseudomonas aeruginosa NCTC 10332 at 100 ug by agar overlay technique", "type": "functional, organism-based"}},
  "note": "Calls of active or inactive are those of the source. No cut-off for these calls is given here.",
  "data": [
    {"smiles": "C[C@@H]1CC(=O)[C@H](OC(=O)c2ccoc2)[C@@]2(C)[C@@H](OC(=O)c3ccoc3)C[C@@H]3C[C@]12OC3(C)C", "values": [
      {"measurement": "MIC", "setting": "Candida albicans", "result": 0.5, "unit": "µg"},
      {"measurement": "MIC", "setting": "[1]", "result": 10, "unit": "µg"},
      {"measurement": "MIC", "setting": "Staphylococcus aureus [2]", "result": 50, "unit": "µg"},
      {"measurement": "MIC", "setting": "Pseudomonas aeruginosa [3]", "result": 10, "unit": "µg"},
      {"measurement": "MIC", "setting": "Bacillus subtilis [4]", "result": 10, "unit": "µg"},
      {"measurement": "MIC", "setting": "[5]", "result": 10, "unit": "µg"},
      {"measurement": "MIC", "setting": "Escherichia coli", "result": 10, "unit": "µg"},
      {"measurement": "MIC", "setting": "[6]", "result": "inactive"}
    ]},
    {"smiles": "Clc1ccc(COC(Cn2ccnc2)c2ccc(Cl)cc2Cl)c(Cl)c1", "note": "(stereo unspecified) [MICONAZOLE]", "values": [
      {"measurement": "MIC", "setting": "Candida albicans", "result": 0.001, "unit": "µg"}
    ]},
    {"smiles": "C=C(C)[C@@H]1CC[C@]2(C)[C@H](CC=C3[C@@H]4C[C@](C)(C(=O)O)CC[C@]4(C)CC[C@]32C)[C@@]1(C)CCC(=O)O", "values": [
      {"measurement": "MIC", "setting": "Candida albicans", "result": 0.001, "unit": "µg"},
      {"measurement": "MIC", "setting": "[1]", "result": 10, "unit": "µg"},
      {"measurement": "MIC", "setting": "Staphylococcus aureus [2]", "result": 0.001, "unit": "µg"},
      {"measurement": "MIC", "setting": "Pseudomonas aeruginosa [3]", "result": 0.01, "unit": "µg"},
      {"measurement": "MIC", "setting": "Bacillus subtilis [4]", "result": 0.01, "unit": "µg"},
      {"measurement": "MIC", "setting": "[5]", "result": "inactive"},
      {"measurement": "MIC", "setting": "Escherichia coli", "result": 0.01, "unit": "µg"},
      {"measurement": "MIC", "setting": "[6]", "result": "inactive"}
    ]},
    {"smiles": "C[C@@H]1CC[C@H](OC(=O)c2ccoc2)[C@@]2(C)[C@@H](OC(=O)c3ccoc3)C[C@@H]3C[C@]12OC3(C)C", "values": [
      {"measurement": "MIC", "setting": "Candida albicans", "result": 0.01, "unit": "µg"},
      {"measurement": "MIC", "setting": "[1]", "result": 10, "unit": "µg"},
      {"measurement": "MIC", "setting": "Staphylococcus aureus [2]", "result": 10, "unit": "µg"},
      {"measurement": "MIC", "setting": "Pseudomonas aeruginosa [3]", "result": 0.5, "unit": "µg"},
      {"measurement": "MIC", "setting": "Bacillus subtilis [4]", "result": 0.5, "unit": "µg"},
      {"measurement": "MIC", "setting": "[5]", "result": 10, "unit": "µg"},
      {"measurement": "MIC", "setting": "Escherichia coli", "result": 10, "unit": "µg"},
      {"measurement": "MIC", "setting": "[6]", "result": "inactive"}
    ]},
    {"smiles": "C[C@H]1C(=O)CC[C@@H]2[C@]1(C)CC[C@H]1[C@@]2(C)CC[C@@]2(C)[C@H]3C[C@@](C)(C(=O)O)CC[C@]3(C)CC[C@]12C", "note": "[OCTANDRONIC ACID]", "values": [
      {"measurement": "MIC", "setting": "Candida albicans", "result": 0.01, "unit": "µg"},
      {"measurement": "MIC", "setting": "[1]", "result": 10, "unit": "µg"},
      {"measurement": "MIC", "setting": "Staphylococcus aureus [2]", "result": 0.5, "unit": "µg"},
      {"measurement": "MIC", "setting": "Pseudomonas aeruginosa [3]", "result": 0.01, "unit": "µg"},
      {"measurement": "MIC", "setting": "Bacillus subtilis [4]", "result": 0.01, "unit": "µg"},
      {"measurement": "MIC", "setting": "[5]", "result": "inactive"},
      {"measurement": "MIC", "setting": "Escherichia coli", "result": 0.01, "unit": "µg"},
      {"measurement": "MIC", "setting": "[6]", "result": "inactive"}
    ]},
    {"smiles": "O=C(O)c1cc(O)c(O)c(O)c1", "values": [
      {"measurement": "MIC", "setting": "[1]", "result": 0.01, "unit": "µg"},
      {"measurement": "MIC", "setting": "[5]", "result": 0.01, "unit": "µg"},
      {"measurement": "MIC", "setting": "[6]", "result": 0.01, "unit": "µg"}
    ]},
    {"smiles": "CC1=CC(=O)[C@H](OC(=O)c2ccoc2)[C@@]2(C)[C@@H](OC(=O)c3ccoc3)C[C@@H]3C[C@]12OC3(C)C", "values": [
      {"measurement": "Activity", "setting": "Bacillus subtilis [7]", "result": "inactive"},
      {"measurement": "MIC", "setting": "Candida albicans", "result": 10, "unit": "µg"},
      {"measurement": "MIC", "setting": "[1]", "result": 10, "unit": "µg"},
      {"measurement": "MIC", "setting": "[5]", "result": 50, "unit": "µg"},
      {"measurement": "Activity", "setting": "Staphylococcus aureus [8]", "result": "inactive"},
      {"measurement": "MIC", "setting": "Escherichia coli", "result": 50, "unit": "µg"},
      {"measurement": "Activity", "setting": "Pseudomonas aeruginosa [9]", "result": "inactive"},
      {"measurement": "MIC", "setting": "[6]", "result": "inactive"}
    ]},
    {"smiles": "O=C(N[C@H](CO)[C@H](O)c1ccc([N+](=O)[O-])cc1)C(Cl)Cl", "note": "[CHLORAMPHENICOL]", "values": [
      {"measurement": "MIC", "setting": "Staphylococcus aureus [2]", "result": 0.001, "unit": "µg"},
      {"measurement": "MIC", "setting": "Pseudomonas aeruginosa [3]", "result": 0.001, "unit": "µg"},
      {"measurement": "MIC", "setting": "Bacillus subtilis [4]", "result": 0.001, "unit": "µg"},
      {"measurement": "MIC", "setting": "Escherichia coli", "result": 0.001, "unit": "µg"}
    ]},
    {"smiles": "O=C1O[C@H]([C@@H](O)CO)C(O)=C1O", "values": [
      {"measurement": "MIC", "setting": "[1]", "result": 0.01, "unit": "µg"},
      {"measurement": "MIC", "setting": "[5]", "result": 0.5, "unit": "µg"},
      {"measurement": "MIC", "setting": "[6]", "result": 10, "unit": "µg"}
    ]}
  ]
}
